From PubChem
CendR NRP1 mod: modulators of CendR peptide binding to human neuropilin-1. AID 602438. inhibition, % at 25 µM. FAM-RPARPAR peptide binding to NRP-1, fluorescence polarization. O14786. 360,000 tested, 0.85% active;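 active means inhibition or corrected inhibition above about 18%, plus a signal ratio from 0.5 to 1.5, limit read from the data, passing the limit was not always enough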
Target sequence (O14786 whole entry, looked up): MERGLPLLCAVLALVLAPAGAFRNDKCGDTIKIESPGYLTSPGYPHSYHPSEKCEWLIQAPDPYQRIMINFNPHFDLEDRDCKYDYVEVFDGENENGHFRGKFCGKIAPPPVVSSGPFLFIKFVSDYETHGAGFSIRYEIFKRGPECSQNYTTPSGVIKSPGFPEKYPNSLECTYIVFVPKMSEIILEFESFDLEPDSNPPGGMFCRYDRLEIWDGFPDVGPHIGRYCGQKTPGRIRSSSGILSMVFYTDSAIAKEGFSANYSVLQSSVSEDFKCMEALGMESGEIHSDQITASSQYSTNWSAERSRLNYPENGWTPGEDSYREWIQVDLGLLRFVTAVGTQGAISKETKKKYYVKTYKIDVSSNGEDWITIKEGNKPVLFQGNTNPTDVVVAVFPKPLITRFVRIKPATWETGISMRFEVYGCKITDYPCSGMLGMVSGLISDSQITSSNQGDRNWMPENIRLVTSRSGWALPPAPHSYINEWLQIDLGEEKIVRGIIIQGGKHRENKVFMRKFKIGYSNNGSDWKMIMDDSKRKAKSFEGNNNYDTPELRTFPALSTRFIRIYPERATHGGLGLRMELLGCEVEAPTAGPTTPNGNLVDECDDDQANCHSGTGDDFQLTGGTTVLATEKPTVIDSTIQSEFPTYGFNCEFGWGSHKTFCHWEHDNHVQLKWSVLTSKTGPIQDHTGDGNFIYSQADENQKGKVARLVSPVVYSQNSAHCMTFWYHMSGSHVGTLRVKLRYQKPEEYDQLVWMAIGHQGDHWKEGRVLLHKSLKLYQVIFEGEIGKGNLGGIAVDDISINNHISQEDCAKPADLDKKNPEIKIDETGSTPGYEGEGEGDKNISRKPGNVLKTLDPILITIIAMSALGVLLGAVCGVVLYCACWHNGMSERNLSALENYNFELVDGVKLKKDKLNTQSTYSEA
Myeloid diff 2: compounds promoting myeloid differentiation; ER-HoxA9 myeloid progenitors, lysozyme-GFP differentiation, flow cytometry; 360,000 tested, 1% active; calls only at 10 µM;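 active means normalized GFP-positive differentiation at or above the plate's own cutoff, the solvent-only control mean plus 3 SD; inconclusive means no clear call, values can overlap the other calls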;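 further: cells exposed to compound for four days before flow analysis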
ABCB6 inh MLPCN: blocks the human ABCB6 transporter | Q9NP58 | K562-ABCB6 porphyrin accumulation, flow cytometry, 1 h; active compounds read low | fluorescence ratio to DMSO, % at 10 µM | 360,000 tested, 0.19% active | AID 602162;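 active means fluorescence ratio to DMSO below 75%, the collection mean minus 3 SD; inconclusive means too few cells collected in the well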;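 further: signal is porphyrin accumulated inside mitochondria; 100% equals median channel fluorescence of DMSO control wells; lower ratio means ABCB6 inhibition with less porphyrin fluorescence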
ATG4B inh: inhibitors of human ATG4B cysteine protease; Q9Y4P1; ATG4B cleavage of LC3-PLA2, NBD-HPC fluorescence, 1 h; inhibition, % at 8.33 µM; 340,000 tested, 0.51% active; AID 504462; in the data active means inhibition above about 40%
Exocytosis inh: blocks lytic granule exocytosis; TALL-104 LAMP-1 surface exposure, flow cytometry; cells stimulated with thapsigargin and PMA; inhibition, % at 10 µM; 360,000 tested, 0.66% active; AID 651702;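 active means inhibition above about 55%, limit read from the data; inconclusive means no clear call, values can overlap the other calls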
Arrestin-AP2 inh: blocks beta-arrestin peptide binding to AP2 adaptin. FITC-arrestin peptide / GST-AP2 beads, flow cytometry; AP2 beta2 appendage carries R879A mutation. inhibition, % at 10 µM. 340,000 tested, 0.31% active. AID 504490;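 active means inhibition above a set limit, near 3 SD of compounds lacking own fluorescence, cut at about 54% in these data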;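 further: plate controls were DMSO wells for no effect and 5 µM unlabelled arrestin peptide for full effect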
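Test system: GST-tagged AP2 beta2-adaptin appendage (R879A) on 4 µm glutathione beads; also added: fluorescein-tagged arrestin peptide at 50 nM final; timing: 12 min plus 1 h, RT; signal: flow cytometry, FL1 (488/535 nm); read-out: percent drop in bead-associated FITC signal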
* marks the source's active call; other numbers are inactive results. A selection: hits, their analogues and other compounds. The true share with any hit is near 3.3%.

O=C(O)C1C(C(=O)Nc2ccc(Cl)cc2)C2C=CC1C21CC1 (stereo unspecified) was read as CendR NRP1 mod 28*, Myeloid diff 2 inactive, ABCB6 inh MLPCN 99, ATG4B inh -7, Exocytosis inh -3 and Arrestin-AP2 inh 5.
`C[C@@]12CCC3[C@@](CCC4[C@@]3(C)CCC[C@@]4(C)C(=O)O)(CC1=O)C2` (stereo partly specified) gave CendR NRP1 mod 11, Myeloid diff 2 inactive, ABCB6 inh MLPCN 96, ATG4B inh -6, Exocytosis inh 15 and Arrestin-AP2 inh 3.
CCOC(=O)c1c(NC(=O)COC(=O)Cn2cnc3ccccc32)sc2c1CCC(C)C2 (stereo unspecified) was read as CendR NRP1 mod 33*, Myeloid diff 2 inactive, ABCB6 inh MLPCN 99, ATG4B inh -7, Exocytosis inh 4 and Arrestin-AP2 inh -3.
For Cc1ccsc1C(=O)OCC(=O)NC1CCCC1 the results were CendR NRP1 mod 21*, Myeloid diff 2 inactive, ABCB6 inh MLPCN 97, ATG4B inh -2, Exocytosis inh 0 and Arrestin-AP2 inh -14.
For COc1ccccc1N1CCN(C(=O)c2oc3c(c2C)C(=O)CC(C)(C)C3)CC1 the results were CendR NRP1 mod -1, Myeloid diff 2 inconclusive, ABCB6 inh MLPCN 104, ATG4B inh -14, Exocytosis inh -2 and Arrestin-AP2 inh -9.
Screening O=C(CN1CCN(Cc2ccc3c(c2)OCO3)CC1)N1CCc2[nH]c3ccc(F)cc3c2C1 returned CendR NRP1 mod 34*, Myeloid diff 2 inactive, ABCB6 inh MLPCN 95, ATG4B inh -19, Exocytosis inh 25 and Arrestin-AP2 inh 3.
For Oc1c(Br)cc(Br)cc1C=NCc1ccc(F)cc1 the results were CendR NRP1 mod -98, Myeloid diff 2 inactive, ABCB6 inh MLPCN 95, ATG4B inh 74*, Exocytosis inh 31 and Arrestin-AP2 inh -3.
For CN1c2ccccc2C(C)(C)C12CC(c1ccc(S(=O)(=O)N3CCCCC3)cc1)=NO2 (stereo unspecified) the results were CendR NRP1 mod 19*, Myeloid diff 2 inactive, ABCB6 inh MLPCN 99, ATG4B inh -7, Exocytosis inh 0 and Arrestin-AP2 inh -1.
For CC(C)[C@H](NC(=O)N1CCn2c1nc1ccccc12)C(=O)N[C@H](Cc1ccccc1)C(=O)O the results were CendR NRP1 mod 4, Myeloid diff 2 inactive, ABCB6 inh MLPCN 98, ATG4B inh -17, Exocytosis inh -7 and Arrestin-AP2 inh 1.
For NC(=O)[C@H]1CC2(CC(c3cccc(NC(=O)[C@H]4CCC(=O)N4)c3)=NO2)CN1C(=O)c1cc([N+](=O)[O-])cc([N+](=O)[O-])c1 (stereo partly specified) the results were CendR NRP1 mod 5, Myeloid diff 2 inactive, ABCB6 inh MLPCN 96, ATG4B inh -9, Exocytosis inh 7 and Arrestin-AP2 inh -1.
`CC1CCN(S(=O)(=O)c2ccc(N/N=C(/C#N)C(N)=O)cc2)CC1` gave CendR NRP1 mod 4, Myeloid diff 2 inactive, ABCB6 inh MLPCN 99, ATG4B inh 0, Exocytosis inh 1 and Arrestin-AP2 inh 2.
`COC/C=C/C1=CC2=CC(=O)C(C)(OC(=O)c3cnc4ccccc4n3)C(=O)C2=CN1Cc1ccco1` (stereo unspecified) gave CendR NRP1 mod 30*, Myeloid diff 2 inactive, ABCB6 inh MLPCN 101, ATG4B inh 2, Exocytosis inh 14 and Arrestin-AP2 inh 12.
COc1ccc(CN2C(=O)C(CC(=O)NC3CCCC3)CC(C(=O)N(C)C)=C2C)cc1 (stereo unspecified) was read as CendR NRP1 mod 4, Myeloid diff 2 inactive, ABCB6 inh MLPCN 98 and Exocytosis inh 0.
`N/C(=N\OC(=O)c1cccs1)C1(c2ccc(Cl)cc2Cl)CC1` gave CendR NRP1 mod 37*, Myeloid diff 2 inactive, ABCB6 inh MLPCN 101, ATG4B inh 4, Exocytosis inh -27 and Arrestin-AP2 inh 41.
Screening CC(=O)N1N=C(c2c(-c3ccccc3)c3cc(Br)ccc3[nH]c2=O)CC1c1ccco1 (stereo unspecified) returned CendR NRP1 mod 24*, Myeloid diff 2 inactive, ABCB6 inh MLPCN 102, ATG4B inh -1, Exocytosis inh -5 and Arrestin-AP2 inh -15.
Screening CCOc1ccc(-c2onc(C(F)(F)F)c2-c2cscn2)c(O)c1 returned CendR NRP1 mod 27*, Myeloid diff 2 inactive, ABCB6 inh MLPCN 101, ATG4B inh 38, Exocytosis inh -3 and Arrestin-AP2 inh -14.
For COc1ccccc1CNc1nc(NC(C)C)nc2ccsc12 the results were CendR NRP1 mod 16, Myeloid diff 2 inactive, ABCB6 inh MLPCN 85 and Exocytosis inh -13.
Screening O=c1cnnc(Nc2cccc(F)c2)[nH]1 returned CendR NRP1 mod 0, Myeloid diff 2 active, ABCB6 inh MLPCN 103, ATG4B inh 6, Exocytosis inh 0 and Arrestin-AP2 inh 10.
CCn1c(C)cc(O)cc1=O was read as CendR NRP1 mod 10, Myeloid diff 2 inactive, ABCB6 inh MLPCN 102, ATG4B inh -7, Exocytosis inh -2 and Arrestin-AP2 inh 40.
`N/C(Cc1nc2ccccc2s1)=N\O` gave CendR NRP1 mod -34, Myeloid diff 2 active, ABCB6 inh MLPCN 123, ATG4B inh 4, Exocytosis inh 3 and Arrestin-AP2 inh 33.
`COC(=O)N/N=C/c1ccc(-c2cccc(Cl)c2)o1` gave CendR NRP1 mod 11, Myeloid diff 2 inactive, ABCB6 inh MLPCN 100, ATG4B inh 4, Exocytosis inh -5 and Arrestin-AP2 inh 0.
For O=c1cc(CO)oc(CN2CCN(c3cccc(C(F)(F)F)c3)CC2)c1O the results were CendR NRP1 mod -5, Myeloid diff 2 inactive, ABCB6 inh MLPCN 91, ATG4B inh -4, Exocytosis inh -2 and Arrestin-AP2 inh -2.
Screening CC1=[N+](C)N(c2ccccc2)C(=O)C1N=Cc1ccccc1Cl (stereo unspecified) returned CendR NRP1 mod 18*, Myeloid diff 2 inactive, ABCB6 inh MLPCN 99, ATG4B inh -18, Exocytosis inh 3 and Arrestin-AP2 inh 0.
Screening CCc1ccc(CNC(=O)C2CCCN(S(=O)(=O)N3CC(C)CC(C)C3)C2)cc1 (stereo unspecified) returned CendR NRP1 mod 22*, Myeloid diff 2 active, ABCB6 inh MLPCN 100, ATG4B inh -1, Exocytosis inh -3 and Arrestin-AP2 inh 21.
COCCNC(=O)C1(C)CCCN(C(=O)c2cnc3ccccc3n2)C1 (stereo unspecified) was read as CendR NRP1 mod 7, Myeloid diff 2 inactive, ABCB6 inh MLPCN 93 and Exocytosis inh -4.
